Screening results: PubChem, several laboratories
Shown is part of a subset that was picked to be rich in hits.
Lmaj promast: reduces viability of Leishmania major promastigotes. resazurin fluorescence viability. inhibition, % at 10 µM. 200,000 tested, 9% active; in the data active = inhibition above about 50%;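 note: promastigotes grown with compound for 44 hours at 28 °C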
CHOP inh: inhibitors of CHOP induction in ER stress response | CHO-K1 CHOP-promoter luciferase, tunicamycin-induced, 15-18 h | inhibition, % at 10 µM | 220,000 tested, 3.8% active | AID 2732;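 active = compounds that reduced the stress-induced luciferase reporter signal by more than about 70% of percent inhibition, limit read from the data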;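 note: 0% = tunicamycin plus vehicle and 100% = wells without tunicamycin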
XBP1 UPR activ: activators of adaptive arm of unfolded protein response (XBP1) | activation, % at 20 µM | CHO-XBP1 luciferase reporter, IRE1-XBP1 UPR activation, luminescence; percent of tunicamycin response, DMSO as zero | 330,000 tested, 0.33% active | AID 463104;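 active = versus positive control, 20 µM dose yields 30% or more activation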;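 note: 100% = tunicamycin at 10 µg/mL and 0% = DMSO only wells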
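Assay system: IRE1-XBP1 luciferase reporter CHO line. Input: 1000 cells/well. Buffer or medium: F12 with 10% serum. Doses: 20 µM, 1% DMSO. Times: overnight seeding at 37 °C, 6 h compound treatment at 37 °C. Technique: Steady-Glo luciferase glow luminescence, 10 min after reagent addition.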
T cruzi repl: blocks replication of Trypanosoma cruzi; T. cruzi beta-gal in NIH3T3, luminescence, 90 h; inhibition, % (concentration not given with the values); 300,000 tested, 1.4% active;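 active = mean inhibition across valid replicates above about 55%, limit read from the data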;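 note: signal also drops with host cell toxicity which is not excluded here; 0% = plate median of DMSO wells and 100% = zero luminescence signal; higher percent means less beta-gal luminescence so fewer parasites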
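Assay system: NIH/3T3 host cells with β-galactosidase reporter T. cruzi; input: 5,000 host fibroblasts per well; compound: single 50 nL compound addition per well in DMSO; timing: ≥90 h infection period, 3 h prior cell attachment; measured by: GalScreen β-gal luminescence, detergent lysis, 60 min; evaluation: percent inhibition of parasite-derived β-gal signal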
UPR CHOP act: activators of apoptotic arm of unfolded protein response (CHOP). AID 449763. CHO-CHOP luciferase reporter, UPR activation, luminescence; percent of tunicamycin response over DMSO baseline. 330,000 tested, 0.34% active. activation, % at 10 µM;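 active = at 10 µM dose, activation of 40% or more, normalized to positive control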;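 note: 100% = tunicamycin at 10 µg/mL and 0% = DMSO alone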
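System: CHO-CHOP luciferase reporter cell line | Buffer or medium: F12 medium containing 10% fetal bovine serum | Doses: One dose, 10 µM in 0.5% DMSO | Times: 6 h compound exposure at 37 °C after overnight seeding | Signal: Luciferase luminescence | Read-out: % activation vs tunicamycin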
Dynein cargo inh: blocks dynein driven cargo transport along microtubules | 3617.4 mouse cells, GR-EGFP nuclear translocation imaging; test concentration mostly 20 µM; stimulated with dexamethasone, 1 µM; active compounds read low | z-score, hits read low | 220,000 tested, 0.47% active | AID 1381;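 active = plate z-score of nuclear minus cytoplasmic receptor signal below a set negative limit, without overly bright fluorescence or cell loss, cut at about -3.5 in these data, passing the limit was not always enough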;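 note: z-score of nuclear minus cytoplasmic ring GR-EGFP intensity difference per well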
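Medium: Induction medium lacking tetracycline, stripped serum | Probe or stimulus: 1.0 µM final dexamethasone stimulus | Schedule: 48 h induction, then 1 h compound, then 30 min agonist, 37 °C | Signal: Automated 10x imaging of fixed Hoechst-stained cells | Evaluation: Per-cell GR-EGFP intensity, nucleus versus surrounding cytoplasmic ring, well-averaged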
Starred values were filed as active, the others as inactive; / = not tested or not shown.

SMILES	Lmaj promast	CHOP inh	XBP1 UPR activ	T cruzi repl	UPR CHOP act	Dynein cargo inh
Cc1cc(C(=O)CSc2cccc[n+]2[O-])c(C)n1-c1ccc(Br)cc1	94.5*	39.3	4.2	1.9	4.7	-0.151
Cc1ccc(C)c(NS(=O)(=O)c2cc(C(=O)N3CCc4ccccc4C3)ccc2Cl)c1	98.3*	-3.4	-4.6	55.6*	-1.7	0.0183
COc1cccc(-c2csc(N3CCN(C(=S)Nc4ccccc4Cl)CC3)n2)c1	99.7*	15.4	2.5	7.8	0.8	-0.155
CC(C)(C)OC(=O)N1CCC(NC(=O)c2[nH]cnc2C(=O)Nc2cccc(Cl)c2)CC1	/	/	-2.6	/	-2.1	/
COc1ccc(C2C=C(Nc3ccccc3)C(=O)N2c2ccccc2)cc1OC (configuration not stated)	-2.7	-21.8	2.4	15.5	3.7	-0.154
CCCCn1nc(C(=O)NCC2COc3ccccc3O2)c2ccccc2c1=O (configuration not stated)	/	/	0.7	/	-1.3	/
NC(=O)CN1C(=O)C(O)(CC(=O)/C=C\c2ccc3c(c2)OCO3)c2ccccc21 (configuration not stated)	0.3	-10.8	-3.4	-24.5	-1.9	-3.08
CCCCCC(=O)N1CCCCC1	/	-6.7	3.8	-3.3	0.2	0.321
Cc1ccccc1/C=N/Nc1ncnc2nc[nH]c12	/	-11.5	2.0	-25.1	3.6	0.249
O=C1C(C2=C(O)c3ccccc3C2=O)=Nc2ccccc21	99.6*	22.3	5.3	-16.2	11.4	-2.56
CCc1cc(Cn2nc(-c3ccccc3)cc2C(=O)NCc2ccc(C)cc2)on1	/	/	-4.8	5.7	-0.6	/
C[C@H](NC(=O)C1CCN(S(=O)(=O)c2ccccc2)CC1)C(=O)NCc1ccc(Cl)c(Cl)c1	/	/	-6.0	3.4	-2.2	/
CC1=C([N+](=O)[O-])C(c2ccccc2Cl)NC(=O)N1C (configuration not stated)	/	/	-2.2	4.5	1.5	/
Cc1cc(-c2onc3ccc(Cl)cc23)ccc1O	/	/	4.9	5.0	5.6	/
N#CCCN(Cc1cccnc1)C(=S)NC1CC2C=CC1C2 (configuration not stated)	/	15.5	0.6	9.3	-0.7	0.0721
Cc1ccc(-n2c(C3CC3c3ccc(Cl)cc3)n[nH]c2=S)cc1 (configuration not stated)	-0.9	40.4	-2.5	22.3	-0.9	0.823
c1ccc2c(c1)ncn2-c1ncnc2sc3c(c12)CCCC3	-2.8	21.4	-1.5	-26.6	-0.1	1.22
Cc1cccc2cc(C#N)c(SCCN3CCCCC3)nc12	99.8*	/	-0.6	35.6	-0.1	-1.48
Cc1ccc(-n2c(=O)c3sccc3n(CC(=O)NCc3ccco3)c2=O)cc1	-0.4	21.8	-1.4	2.8	-0.7	0.00754
Cc1cccc(CC(Cc2nc3ccccc3[nH]2)c2nc3ccccc3[nH]2)c1 (configuration not stated)	92.5*	-77.0	-4.1	25.3	2.3	0.889
CC(C)CC(=O)NS(=O)(=O)c1ccc(NS(C)(=O)=O)cc1	-6.5	21.0	3.0	-8.3	-0.7	-0.567
CCc1ccc(/C=C/C(=O)c2cc(Br)ccc(=O)c2O)cc1	10.9	62.6	8.8	33.0	8.5	-0.849
C[C@@]12C(=O)OC(=O)[C@]1(C)C1CCC2O1	/	/	-0.6	/	101.1*	/
CN1CCC(OC(=O)c2ccc(Cl)cc2Cl)CC1	96.3*	-2.0	1.3	57.9*	-0.1	-0.336
O=C(NS(=O)(=O)Nc1ccccn1)c1c[nH]c2ccccc12	/	/	-0.5	2.0	0.5	/
SMILES	Lmaj promast	CHOP inh	XBP1 UPR activ	T cruzi repl	UPR CHOP act	Dynein cargo inh
O=C(NCCC1=CCCCC1)C(=O)NCC(c1ccco1)N1CCN(c2ccccc2F)CC1 (configuration not stated)	74.2*	62.3	11.3	-21.5	2.1	0.0776
Cc1ccc(S(=O)(=O)N(C)C)cc1-n1c(SCC(=O)Nc2ccccc2)nc2ccccc2c1=O	89.4*	20.0	-1.9	3.1	0.6	0.478
O=C(Cn1c(=O)oc2cc(S(=O)(=O)N3CCCCC3)ccc21)N1CCc2ccccc21	6.0	67.8	35.4*	-23.3	21.9	-0.865
CC(C)NCCCOc1ccc(Cl)cc1Br	94.5*	-6.9	-1.1	34.3	-0.3	-0.642
CCCC(C(=O)Nc1ccc(S(=O)(=O)Nc2nccs2)cc1)c1ccccc1 (configuration not stated)	/	/	-4.7	/	-2.1	/
O=C(NN=Cc1c(O)ccc2ccccc12)c1ccc2c(c1)OCO2	/	/	4.0	/	0.4	/
Cc1ccc2nc(SCc3nc4c(cnn4-c4ccccc4)c(=O)[nH]3)[nH]c2c1	10.2	72.9*	3.8	6.9	4.2	0.0563
Cc1ccccc1Nc1c(-c2ccncc2)nc2ccc(Br)cn12	95.9*	2.0	-1.8	59.4*	0.0	-0.735
CC(C)(C)C(=O)COC(=O)c1cccc(NC(=O)c2ccco2)c1	-3.3	72.3*	2.7	-3.9	3.8	0.949
O=C(NCCc1ccco1)C(=O)NCC1OCCCN1S(=O)(=O)c1ccccc1 (configuration not stated)	/	/	-2.0	-6.6	0.1	/
COc1ccc2c(=O)c3c(=O)n(Cc4ccco4)c(-c4ccco4)nc3oc2c1	43.0	-6.0	2.0	4.1	-0.1	0.157
O=C(NC1CCOCC1)C1CCC(=O)N(CCc2cccc(F)c2)C1 (configuration not stated)	/	/	1.9	-16.1	4.3	/
C[N+]1(CC(=O)OC2CCCCCCCCCCC2)CCCC1	100.1*	-1.6	-1.8	16.5	0.0	-0.0587
Cc1ccc(C)c(-c2csc(N)c2C(=O)OC(C)C)c1	13.6	79.7*	-2.9	8.4	-0.9	0.676
CCn1c(N2CCN(C(=O)c3ccco3)CC2)nc2ccccc21	/	/	-5.2	-4.1	1.3	/
CC(C)(C)c1ccc(C(=O)N2CCN(CCNC(=O)C(=O)NCc3ccc(Cl)cc3)CC2)cc1	/	/	-5.1	65.8*	7.5	/
CN(C)CCOCCOc1ccc(Cl)cc1C(C)(C)C	97.7*	0.7	-0.9	24.0	0.5	0.3
Cc1ccc(N2C(=O)C3C(C2=O)C(C(=O)c2ccc(Cl)cc2)N2CCCC32)cc1 (configuration not stated)	94.3*	18.2	1.2	-6.0	2.6	-0.903
Cc1ccc(S(=O)(=O)N(CC(=O)c2ccccc2)C(=O)N2CCN(C)CC2)cc1	/	/	-1.2	-1.3	3.5	/
Cc1cc(C)c(C#N)c(Nc2ccc(F)cc2)n1	/	/	-9.3	-6.8	3.5	/
Cc1nn(C(=O)c2cccs2)c(N)c1-c1ccccc1	-9.0	94.6*	5.6	-6.1	7.0	-0.0277
COc1ccc(NC(=O)CN2C(=O)NC(C)(C3CC3)C2=O)cc1S(=O)(=O)N1CCCCC1 (configuration not stated)	/	/	-1.2	/	-1.7	/
O=C(Cn1c(=O)oc2cc(S(=O)(=O)N3CCCC3)ccc21)N1CCN(c2ccccn2)CC1	100.2*	-1.9	-2.7	-2.6	1.3	1.54
COc1ccccc1C(=O)NC(=O)COC(=O)CNC(=O)c1ccccc1F	/	/	1.2	/	0.3	/
